Screening results deposited in PubChem BioAssay by Sanford-Burnham Center for Chemical Genomics.
Hits are enriched below; roughly 0.77% of the tested compounds scored in any of these assays.
bIAP activator = increases bovine intestinal alkaline phosphatase activity | purified bovine IAP, CDP-star luminescence, 30 min; stronger effect = higher value; fold of DMSO-control signal, blank-subtracted | activation factor at 20 µM | 0.17% of 200,000 active;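 active = activation factor of 2 or more at 20 µM, a signal rise over negative controls twice the positive control's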
mIAP act = mouse IAP activation; 0.24% of 330,000 active; muIAP, CDP-Star luminescence, 30 min; stronger effect = higher value; 1 = vehicle-only enzyme signal, 0 = enzyme-free wells; activation factor at 10 µM;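 active = activation factor of at least 2 at 20 µM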
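Assay system: mouse IAP enzyme; Reagent: CDP-Star chemiluminescent phosphatase substrate; Compound: DMSO-dissolved test compounds; Incubation: 30 min, room temperature; Technique: luminescence from enzymatic CDP-Star hydrolysis; Controls: DMSO-only wells and no-enzyme negative control.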
hIAP act = increases human intestinal alkaline phosphatase activity; purified human IAP, CDP-Star luminescence, 30 min; stronger effect = higher value; 1 = vehicle-only enzyme, 0 = enzyme-free background; 0.16% of 330,000 active; activation factor at 10 µM;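 active = activation factor of the enzyme at least 2-fold when tested at 20 µM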
Target sequence (P09923 whole entry, looked up): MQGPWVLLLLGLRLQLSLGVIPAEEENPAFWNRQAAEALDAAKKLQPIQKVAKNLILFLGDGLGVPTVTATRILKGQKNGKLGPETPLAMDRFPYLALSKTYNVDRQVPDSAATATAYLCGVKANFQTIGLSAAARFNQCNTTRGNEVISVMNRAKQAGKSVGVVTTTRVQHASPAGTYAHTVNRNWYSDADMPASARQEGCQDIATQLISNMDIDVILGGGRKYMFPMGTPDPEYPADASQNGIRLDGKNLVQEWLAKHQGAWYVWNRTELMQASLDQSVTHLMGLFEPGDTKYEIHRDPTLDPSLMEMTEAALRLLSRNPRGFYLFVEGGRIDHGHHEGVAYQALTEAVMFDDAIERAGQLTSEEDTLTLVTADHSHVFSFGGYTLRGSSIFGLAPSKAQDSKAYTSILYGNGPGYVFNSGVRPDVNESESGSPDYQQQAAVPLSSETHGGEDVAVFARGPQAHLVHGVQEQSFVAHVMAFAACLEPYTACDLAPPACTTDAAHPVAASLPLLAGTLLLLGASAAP
mIAP block = blocks mouse intestinal alkaline phosphatase. purified mouse IAP, CDP-Star luminescence, 30 min. inhibition, % at 10 µM. 0.2% of 330,000 active. AID 2806;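 active = inhibition of at least 40% at 10 µM in the primary screen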;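 note: plate controls were DMSO with enzyme for no effect and no enzyme wells for full effect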
hIAP inh = blocks human intestinal alkaline phosphatase; P09923; purified IAP, CDP-Star luminescence, 30 min; inhibition, % at 10 µM; 0.12% of 330,000 active; AID 2544;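 active = inhibition reaching a set limit with compound at 10 µM in the primary screen, cut at about 35% in these data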;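 note: plate controls were DMSO wells with enzyme for no effect and no-enzyme buffer wells for full effect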
bIAP inhibitor = intestinal alkaline phosphatase (bovine) inhibition; purified bovine IAP, CDP-star luminescence, 30 min; inhibition, % at 20 µM; 190,000 tested, under 10 active;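 active = over 50% inhibition of intestinal alkaline phosphatase at 20 µM in the single-dose screen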
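Assay system – bovine IAP enzyme · Quantity – bovine IAP at 1/65,000,000 final dilution · Detection – CDP-star luminescence signal · Times – 30 min reaction at room temperature · Also added – CDP-star substrate at 30 µM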
Starred values were filed as active, the others as inactive; i = inactive; . = not tested or not shown.

SMILES | bIAP activator | mIAP act | hIAP act | mIAP block | hIAP inh | bIAP inhibitor
CCOC(=O)c1sc(NC(=O)Nc2cccc(Cl)c2)cc1C | 1 | 2* | 1.1 | -104 | -12 | -1
FC(F)Oc1ccc(NC(=S)NC2CCCCCCC2)cc1 | . | 2.6* | 1.1 | -164 | -13 | .
COC(=O)C1CN(C(=O)COc2ccc(Cl)cc2C)c2ccccc2O1 (stereo unspecified) | . | 1 | 1 | -1 | -2 | .
O=C(Nc1cccc(-c2nc3ccccc3o2)c1)c1ccc(N2C(=O)C3C4C=CC(C4)C3C2=O)cc1 (stereo unspecified) | 1 | 0.99 | 1.1 | 1 | -6 | 0
CN(C)S(=O)(=O)N1CCC(Oc2ccc(C(=O)N3C[C@@H]4CCC[C@H]3C4)cc2)CC1 | . | 1.1 | 0.93 | -14 | 7 | .
Cc1ccc(NS(=O)(=O)c2cc(C(=O)N(C)C3CCN(C)CC3)ccc2Cl)cc1Cl | . | 1 | 0.92 | -1 | 8 | .
COc1ccc(OC)c(S(=O)(=O)N2CCC(C(=O)Nc3cccc(C(F)(F)F)c3)CC2)c1 | 1 | 2.6* | 1.1 | -156 | -11 | 0
COc1ccc(NC(=O)N(C)C[C@H]2Oc3ccc(NC(=O)Nc4ccc(C(F)(F)F)cc4)cc3C(=O)N([C@H](C)CO)C[C@@H]2C)cc1 | . | 2.1* | 0.87 | -110 | 13 | .
Cc1cccc(-n2nc3c(c2NC(=O)C(C)C)CSC3)c1 | . | 1.1 | 1.3 | -6 | -32 | .
O=C(NCCCc1ccccc1)Nc1cccc(Cl)c1 | 1 | 4.2* | 1.1 | -318 | -6 | -2
O=C(Nc1cc(Cl)cc(Cl)c1)C(c1ccccc1)N1CCCCC1 (stereo unspecified) | 1 | 3* | 1.1 | -198 | -12 | 5
N#Cc1cc2c(nc1SCc1cccc(Cl)c1)CCCCC2 | 0.7 | 0.59 | 1 | 41* | -2 | 26
COC(=O)c1cccc(NC(=O)Nc2ccc(Cl)cc2)c1 | . | 2.2* | 1 | -123 | 0 | .
CC(Cc1ccco1)NC(=O)c1cccc(S(=O)(=O)N(C)C)c1 (stereo unspecified) | . | 0.94 | 0.88 | 6 | 12 | .
Fc1cccc(NC(=S)NCc2ccccc2Cl)c1 | . | 3* | 0.96 | -203 | 4 | .
CCOc1ccc(S(=O)(=O)NN)cc1 | 2* | 1 | 1.1 | -4 | -9 | -99
COc1ccc(OC)c(CN2CCC(CNC(=O)Nc3cccc(Cl)c3)CC2)c1 | 1.5 | 2 | 1.4 | -96 | -41 | -55
O=C(COc1ccc(Cl)cc1Br)NC(=O)NCc1ccccc1 | 6.5* | 1 | 0.89 | -5 | 11 | i
Cc1cccc(NS(=O)(=O)c2cnc[nH]2)c1 | 2* | 0.94 | 1.2 | 6 | -23 | -96
O=C(NCC1CCN(Cc2ccccc2F)CC1)Nc1ccccc1F | . | 1.3 | 1.1 | -30 | -7 | .
O=C(c1ccnc(Cl)c1)N1CCCC(N2CCN(c3ccccc3F)CC2)C1 (stereo unspecified) | . | 1 | 0.95 | 0 | 5 | .
Cc1ccc(NCc2ccc(C)s2)cc1 | . | 0.78 | 0.96 | 22 | 4 | .
c1ccc(-c2nnc(-c3ccccc3)o2)cc1 | 1 | 1 | 0.87 | -1 | 13 | 2
CC(C)n1c(-c2ccc(N(C)C)cc2)nc2ccccc21 | 3.4* | 0.93 | 1.6 | 8 | -65 | -242
COc1ccc(NC(=O)c2ccc3c(=O)n(Cc4ccco4)c(=S)[nH]c3c2)c(OC)c1 | 1.1 | 0.55 | 1.1 | 45* | -13 | -12
SMILES | bIAP activator | mIAP act | hIAP act | mIAP block | hIAP inh | bIAP inhibitor
CC1CC(C)CN(CCC(=O)Nc2ccc(Br)cc2)C1 (stereo unspecified) | . | 1.1 | 0.85 | -12 | 15 | .
Cc1cccc(NC(=S)NCCSc2ccc(Cl)cc2)c1 | 0.6 | 2.2* | 1.1 | -123 | -14 | 40
Nc1cc(-c2ccc(OC(F)(F)F)cc2)nn1-c1ccc(Cl)c(Cl)c1 | . | 1 | 0.99 | -4 | 1 | .
COc1ccccc1OCC(=O)NNC(=O)CCCC(=O)NNC(=O)COc1ccccc1OC | . | 0.85 | 0.77 | 15 | 24 | .
COc1ccccc1-c1cc(C(=O)N2CCN(S(=O)(=O)c3ccc(C)cc3)CC2)[nH]n1 | . | 2.3* | 1.2 | -128 | -20 | .
COc1ccc(NC(=O)CN(c2cc(C)cc(C)c2)S(=O)(=O)c2c(C)noc2C)cc1OC | 1 | 2.1* | 1.1 | -110 | -15 | 4
CC(C)(C)OC(=O)NCCCCCc1cn([C@@H](CO)C(=O)NCCCCCCCCCCC(=O)N2CCN(C(=O)OC(C)(C)C)CC2)nn1 | . | 1.1 | 0.91 | -7 | 9 | .
COc1ccccc1C(=O)COC(=O)CNS(=O)(=O)c1ccc(C)cc1 | 0.9 | 0.93 | 1.1 | 7 | -12 | 11
NC1=NC2(CCC(c3ccccc3)CC2)n2c(nc3ccccc32)N1 (stereo unspecified) | 2.9* | 1.6 | 1.4 | -56 | -43 | -192
O=C(Nc1cc(Cl)cc(Cl)c1)N1CCCC1 | . | 2.1* | 0.97 | -112 | 3 | .
c1ccc(CNc2c3c(nc4ncnn24)CCCC3)nc1 | 4.8* | 0.94 | 0.84 | 6 | 16 | -378
Cc1ccc(S(=O)(=O)Nc2ccc3c(c2)CC(=O)N([C@H](C)CO)C[C@@H](C)[C@H](CN(C)S(=O)(=O)c2ccccc2)O3)cc1 | . | 0.97 | 1.1 | 3 | -7 | .
O=C(Nc1cccc(-c2cccc(F)c2)c1)C1CCN(Cc2ccc(CO)o2)CC1 | . | 2.1* | 1 | -107 | -2 | .
Cn1c(C(O)c2ccc3c(c2)OCO3)nc2ccccc21 (stereo unspecified) | 1.3 | 0.88 | 1.4 | 12 | -36 | -32
CCCC(=O)OCCNc1cc(Sc2nc3ccccc3[nH]2)c2nonc2c1[N+](=O)[O-] | 3.5* | 0.88 | 0.88 | 12 | 12 | -251
COc1ccc(C2Nc3ccccc3C(=O)N2O)cc1OC (stereo unspecified) | 1 | 0.96 | 1 | 4 | 0 | -3
